Experiments:
[1] = Inhibition of TGFbeta/Smad in TGFbeta-2/activin A-stimulated HEK293 cells preincubated for 2 hrs before stimulation measured after 20 to 22 hrs by firefly/renilla luciferase reporter assay; type: cell-based; details: Homo sapiens
In short: (§1)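 HEK293T cells co-transfected with SBE-4 firefly luciferase and TK-driven renilla luciferase plasmids, replated after 12-14 h, rested 2 h, then given compound, DMSO and TGFβ-2 or Activin A (10 ng/mL). Firefly and renilla signals read after 20-22 h by dual luciferase kit. Triplicate wells; data normalized to DMSO (0% inhibition), mean ± SD of 2-4 independent experiments.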

[2] = test system: HEK293; assay: Inhibition of TGFbeta/Smad in TGFbeta-2/activin A-stimulated HEK293 cells preincubated at 2.5 uM for 2 hrs before stimulation measured after 20 to 22 hrs by firefly/renilla luciferase reporter assay; type: cell-based; details: Homo sapiens; in short: as §1

| SMILES | IC50 [1] [nM] | inhibition [2] [%] |
| --- | --- | --- |
| CCOC(=O)C1=C(C(=O)OCC)C(c2ccc(-c3ccccc3)cc2)C2=C(CC(C)(C)CC2=O)N1 (stereo not drawn) | 1800 | 56 |
| CCOC(=O)C1=C(C)NC2=C(C(=O)CC(C)(C)C2)C1c1ccccc1OC(F)(F)F (stereo not drawn) |  | 9 |
| CC1=C(C(=O)OC2CCCC2)C(c2ccc(-c3ccccc3)cc2)C2=C(CC(C)(C)CC2=O)N1 (stereo not drawn) | 1110 | 77 |
| CCCOCCOC(=O)C1=C(C)NC2=C(C(=O)CC(C)(C)C2)C1c1ccc(-c2ccccc2)cc1 (stereo not drawn) |  | 0 |
| CC1=C(C(=O)OC(C)C)C(c2ccc(-c3ccccc3)cc2)C2=C(CC(C)(C)CC2=O)N1 (stereo not drawn) | 660 | 85 |
| CCOC(=O)C1=C(C)NC2=C(C(=O)CC(C)(C)C2)C1c1cc(OC)c(OC)c(OC)c1 (stereo not drawn) |  | 5 |
| CCCCCCCCCCCCOC(=O)C1=C(C)NC2=C(C(=O)CC(C)(C)C2)C1c1ccc(-c2ccccc2)cc1 (stereo not drawn) |  | 0 |
| CCCOC(=O)C1=C(C)NC2=C(C(=O)CC(C)(C)C2)C1c1ccc(-c2ccccc2)cc1 (stereo not drawn) | 490 | 93 |
| CCC(=O)C1=C(CC)NC2=C(C(=O)CC(C)(C)C2)C1c1ccc(-c2ccccc2)cc1 (stereo not drawn) | 1630 | 62 |
| CC1(C)CC(=O)C2=C(C1)NC1=C(C(=O)c3ccccc31)C2c1ccc(-c2ccccc2)cc1 (stereo not drawn) | 1260 | 70 |
| CCCNCC1=C(C(=O)OCC)C(c2ccc(-c3ccccc3)cc2)C2=C(CC(C)(C)CC2=O)N1 (stereo not drawn) | 1600 | 57 |
| CCOC(=O)C1=C(C)NC2=C(C(=O)NCC2)C1c1ccc(-c2ccccc2)cc1 (stereo not drawn) |  | 21 |
| CCN(CC)CCN1C2=C(C(=O)CC(C)(C)C2)C(c2ccccc2)C2=C1CC(C)(C)CC2=O |  | 12 |
| CC1=C(C(=O)NCc2ccccc2)C(c2ccc(-c3ccccc3)cc2)C2=C(CC(C)(C)CC2=O)N1 (stereo not drawn) | 5190 | 32 |
| CC1=C(C(=O)OC(C)(C)C)C(c2ccc(-c3ccccc3)cc2)C2=C(CC(C)(C)CC2=O)N1 (stereo not drawn) | 670 | 84 |
| CCNC(=O)C1=C(C)NC2=C(C(=O)CC(C)(C)C2)C1c1ccc(-c2ccccc2)cc1 (stereo not drawn) |  | 31 |
| CCOC(=O)C1=C(C)NC2=C(C(=O)CC(C)(C)C2)C1c1ccc(-c2ccc(S(C)(=O)=O)cc2)cc1 (stereo not drawn) | 2760 | 44 |
| CCOC(=O)C1=C(N)NC2=C(C(=O)CC(C)(C)C2)C1c1ccc(-c2ccccc2)cc1 (stereo not drawn) | 1330 | 61 |
| CCOC(=O)C1=C(C)NC2=C(C(=O)CC(C)(C)C2)C1c1ccc(-c2ccncc2)cc1 (stereo not drawn) | 6140 | 27 |
| CCOC(=O)C1=C(C)NC2=C(C(=O)CC(C)(C)C2)C1c1ccc(-c2ccc(F)cc2)cc1 (stereo not drawn) | 1230 | 74 |
| CCCC(=O)C1=C(C)NC2=C(C(=O)CC(C)(C)C2)C1c1ccc(-c2ccccc2)cc1 (stereo not drawn) | 500 | 84 |
| CCNCC1=C(C(=O)OCC)C(c2ccc(-c3ccccc3)cc2)C2=C(CC(C)(C)CC2=O)N1 (stereo not drawn) | 3440 | 64 |
| CC1(C)CC(=O)C2=C(C1)NC1=C(C(=O)NC1)C2c1ccc(-c2ccccc2)cc1 (stereo not drawn) |  | 28 |
| CC1(C)CC(=O)C2=C(C1)NC1=C(C(=O)OC1)C2c1ccc(-c2ccccc2)cc1 (stereo not drawn) | 4300 | 37 |
| CCCCC(=O)C1=C(C)NC2=C(C(=O)CC(C)(C)C2)C1c1ccc(-c2ccccc2)cc1 (stereo not drawn) | 560 | 80 |
| CCOC(=O)C1=C(C)NC2=C(C(=O)CC(C)(C)C2)C1c1ccc(-c2ccccc2)cc1 (stereo not drawn) | 850 | 83 |
| CCOC(=O)C1=C(N)NC2=C(C(=O)CC(C)(C)C2)C1c1ccc(C(C)(C)C)cc1 (stereo not drawn) | 510 | 89 |

| SMILES | IC50 [1] [nM] | inhibition [2] [%] |
| --- | --- | --- |
| CC1(C)CC(=O)C2=C(C1)NC1=C(C(=O)CC(C)(C)C1)C2c1ccccc1 |  | 21 |
| CC1=C(C#N)C(c2ccc(-c3ccccc3)cc2)C2=C(CC(C)(C)CC2=O)N1 (stereo not drawn) | 2950 | 44 |
| CCOC(=O)C1=C(C(=O)O)NC2=C(C(=O)CC(C)(C)C2)C1c1ccc(-c2ccccc2)cc1 (stereo not drawn) |  | 0 |
| CCOC(=O)C1=C(C)NC2=C(C(=O)CC(C)(C)C2)C1c1ccc(C(C)(C)C)cc1 (stereo not drawn) |  | 90 |
| CCOC(=O)C1=C(C)NC2=C(C(=O)CC(C)(C)C2)C1c1ccc(-c2ccc(O)cc2)cc1 (stereo not drawn) | 730 | 74 |
| CCOC(=O)C1=C(C)NC2=C(C(=O)CC(C)(C)C2)C1c1ccc(-c2ccc(OC(F)(F)F)cc2)cc1 (stereo not drawn) | 480 | 95 |
| COC(=O)C1=C(C(=O)O)NC2=C(C(=O)CC(C)(C)C2)C1c1ccc(-c2ccccc2)cc1 (stereo not drawn) |  | 4 |
| CCOC(=O)C1=C(C)NC2=C(C(=O)CC(C)(C)C2)C1c1ccc(-c2ccc(C(F)(F)F)cc2)cc1 (stereo not drawn) | 970 | 88 |
| C#Cc1ccc(C2C(C(=O)OCC)=C(C)NC3=C2C(=O)CC(C)(C)C3)cc1 (stereo not drawn) | 1710 | 59 |
| C=CCOC(=O)C1=C(C)NC2=C(C(=O)CC(C)(C)C2)C1c1ccc(-c2ccccc2)cc1 (stereo not drawn) | 620 | 91 |
| CCN1CC2=C(C1=O)C(c1ccc(-c3ccccc3)cc1)C1=C(CC(C)(C)CC1=O)N2 (stereo not drawn) | 5030 | 25 |
| CCOC(=O)C1=C(C)NC2=C(C(=O)CC(C)(C)C2)C1c1ccc(O)c(OC)c1 (stereo not drawn) |  | 8 |
| CCOC(=O)C1=C(C)NC2=C(C(=O)CC(C)(C)C2)C1c1ccc(-c2ccc(OC)cc2)cc1 (stereo not drawn) | 420 | 93 |
| COC(=O)C1=C(C)NC2=C(C(=O)CC(C)C2)C1c1ccc(-c2ccccc2)cc1 (stereo not drawn) |  | 21 |
| CCOC(=O)C1=C(C)NC2=C(C(=O)CC(C)(C)C2)C1c1ccccc1 (stereo not drawn) |  | 2 |
| CC1(C)CC(=O)C2=C(C1)NC1=C(C(=O)c3ccccc31)C2c1ccccc1 (stereo not drawn) |  | 11 |
| CCOC(=O)C1=C(COC)NC2=C(C(=O)CC(C)(C)C2)C1c1ccc(-c2ccccc2)cc1 (stereo not drawn) | 1890 | 78 |
| CCOC(=O)C1=C(C)NC2=C(C(=O)CC(C)(C)C2)C1c1ccc(-c2ccc(C)cc2)cc1 (stereo not drawn) | 350 | 94 |
| CCOC(=O)C1=C(C)NC2=C(C(=O)CC(C)(C)C2)C1c1ccc(-c2ccc(C#N)cc2)cc1 (stereo not drawn) | 1790 | 52 |
| CCOCCOC(=O)C1=C(C)NC(C)=C(C(=O)OCCOCC)C1c1ccccc1OC(F)(F)F |  | 4 |
| CC1(C)CC(=O)C2=C(C1)NC1=C(C(=O)N(Cc3ccccc3)C1)C2c1ccc(-c2ccccc2)cc1 (stereo not drawn) | 870 | 82 |
| CCOC(=O)C1=C(C)NC2=C(C(=O)CC(C)(C)C2)C1c1ccc(-c2ccc(Br)cc2)cc1 (stereo not drawn) | 460 | 94 |
| CCOC(=O)C1=C(C)NC2=C(C(=O)CC(C)(C)C2)C1c1ccc(-c2ccc(Cl)cc2)cc1 (stereo not drawn) | 760 | 91 |
| CC1=C(C(=O)OCC(C)C)C(c2ccc(-c3ccccc3)cc2)C2=C(CC(C)(C)CC2=O)N1 (stereo not drawn) | 420 |  |
| COC(=O)C1=C(C(=O)OC)C(c2ccc(-c3ccccc3)cc2)C2=C(CC(C)(C)CC2=O)N1 (stereo not drawn) | 2010 | 46 |
| CCOC(=O)C1=C(C)NC2=C(C(=O)CC(C)(C)C2)C1c1ccc(-c2ccc(N(C)C)cc2)cc1 (stereo not drawn) | 330 | 95 |

From ChEMBL document CHEMBL3407498, “Design, synthesis and 3D-QSAR studies of novel 1,4-dihydropyridines as TGFβ/Smad inhibitors” (Eur J Med Chem, 2015)
